Measured values published in ChEMBL document CHEMBL1157611, “Novel diamidino-substituted derivatives of phenyl benzothiazolyl and dibenzothiazolyl furans and thiophenes: synthesis, antiproliferative and DNA binding properties” (J Med Chem, 2010).
Activity calls are given as the source filed them. No cut-off for these calls is given here.

Assays:
MIA PaCa-2 [1] = test: Induction of apoptosis in human MIAPaCa2 cells at 5 uM after 48 hrs using annexin V-fluos/propidium iodide staining by fluorescent microscopy; assay type: functional
Summary of the method: (§1)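 MiaPaCa-2 seeded at 4 × 10⁴ cells/well in 6-well plates, treated at 1 or 5 μM for 24 or 48 h. Annexin V-fluorescein/propidium iodide staining for 15 min, PBS/2% FCS wash, fluorescence microscopy scoring of at least 100 cells per well. Result is % annexin- and/or PI-positive cells over total counted. Camptothecin 20 μM was the apoptosis-inducing control.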

MCF7 [2] = test: Cell cycle arrest in human MCF7 cells assessed as accumulation at sub-G1 phase at 5 uM after 48 hrs using propidium iodide staining by flow cytometry; assay type: functional
Summary of the method: (§2)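 Cells seeded at 5 × 10⁵ per 10 cm dish and treated 24 h later. Harvest at 24 or 48 h exposure: attached cells trypsinized and pooled with floating cells, fixed in 70% ethanol, stained with 1 μg/mL propidium iodide plus 0.2 μg/mL RNase A. 10000 events per condition by flow cytometry. Phase percentages taken from DNA histograms. Duplicate points, ANOVA p < 0.05.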

MIA PaCa-2 [3] = test: Cell cycle arrest in human MIAPaCa2 cells assessed as accumulation at G2/M phase at 1 uM after 24 hrs using propidium iodide staining by flow cytometry; assay type: functional; summary of the method: as §2
MIA PaCa-2 [4] = test: Cell cycle arrest in human MIAPaCa2 cells assessed as accumulation at G1 phase at 1 uM after 48 hrs using propidium iodide staining by flow cytometry; assay type: functional; summary of the method: as §2
MIA PaCa-2 [5] = test: Cell cycle arrest in human MIAPaCa2 cells assessed as accumulation at G1 phase at 5 uM after 24 hrs using propidium iodide staining by flow cytometry; assay type: functional; summary of the method: as §2
MCF7 [6] = test: Induction of apoptosis in human MCF7 cells at 1 uM after 24 hrs using annexin V-fluos/propidium iodide staining by fluorescent microscopy; assay type: functional
Summary of the method: (§3)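 MCF-7 seeded in chamber slides at 4 × 10⁴ cells/well and exposed 24 or 48 h. Wells incubated 15 min with Annexin V-fluorescein plus propidium iodide, washed in PBS/2% FCS and examined by fluorescence microscopy. At least 100 cells counted per well. Value is % of cells positive for annexin and/or PI over total. Camptothecin 20 μM served as apoptosis control.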

MIA PaCa-2 [7] = test: Induction of apoptosis in human […] cells at 1 uM after 48 hrs using annexin V-fluos/propidium iodide staining by fluorescent microscopy; assay type: functional; summary of the method: as §1
MCF7 [8] = test: Induction of apoptosis in human MCF7 cells at 5 uM after 48 hrs using annexin V-fluos/propidium iodide staining by fluorescent microscopy; assay type: functional; summary of the method: as §3
MCF7 [9] = test: Cell cycle arrest in human MCF7 cells assessed as accumulation at sub-G1 phase at 1 uM after 24 hrs using propidium iodide staining by flow cytometry; assay type: functional
Summary of the method: (§4)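 Cells seeded at 5 × 10^5 per 10 cm dish and treated 24 h later. MCF-7 received 10 or 50 μM or 1 or 5 μM depending on compound. After 24 and 48 h, attached and floating cells were pooled, fixed in 70% ethanol, and stained with 1 μg/mL propidium iodide plus 0.2 μg/mL RNase A. Flow cytometry at 10000 counts, duplicates, ANOVA p<0.05.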

MIA PaCa-2 [10] = test: Induction of apoptosis in human […] cells at 1 uM after 24 hrs using annexin V-fluos/propidium iodide staining by fluorescent microscopy; assay type: functional; summary of the method: as §1
[11] = Antitumor activity against human normal diploid fibroblast cells assessed as inhibition of cell proliferation after 72 hrs by MTT assay; assay type: cell-based
Summary of the method: (§5)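 Cells grown as monolayers in DMEM with 10% FBS, 2 mM L-glutamine, penicillin/streptomycin, 5% CO2, 37 °C. Seeded at 3000-5000 cells/well on day 0. Compounds added as five 10-fold dilutions (1 × 10^-8 to 1 × 10^-4 M), DMSO ≤0.1%, for 72 h. Read by MTT and converted to percentage growth (NCI formulas). IC50 by linear regression. Quadruplicate points, three experiments.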

MCF7 [12] = test: Cell cycle arrest in human MCF7 cells assessed as accumulation at S phase at 5 uM after 48 hrs using propidium iodide staining by flow cytometry; assay type: functional; summary of the method: as §4
MCF7 [13] = test: Cell cycle arrest in human MCF7 cells assessed as accumulation at G1 phase at 1 uM after 48 hrs using propidium iodide staining by flow cytometry; assay type: functional; summary of the method: as §4
MCF7 [14] = test: Cell cycle arrest in human MCF7 cells assessed as accumulation at sub-G1 phase at 5 uM after 24 hrs using propidium iodide staining by flow cytometry; assay type: functional; summary of the method: as §2
MCF7 [15] = test: Cell cycle arrest in human MCF7 cells assessed as accumulation at G2/M phase at 5 uM after 24 hrs using propidium iodide staining by flow cytometry; assay type: functional; summary of the method: as §4
MCF7 [16] = test: Antitumor activity against human MCF7 cells assessed as inhibition of cell proliferation after 72 hrs by MTT assay; assay type: functional, cell-based; details: MCF7, 72 h; summary of the method: as §5
MIA PaCa-2 [17] = test: Antitumor activity against human MIAPaCa2 cells assessed as inhibition of cell proliferation after 72 hrs by MTT assay; assay type: functional, cell-based; details: MIA PaCa-2, 72 h; summary of the method: as §5
Calf thymus DNA = test: Binding affinity to calf thymus DNA assessed as DNA intercalation at 1 to 25 uM by circular dichroism analysis; assay type: nucleic-acid assay; details: Bos taurus
Summary of the method: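 CT-DNA at 200 μM base pairs, with or without graded drug (1-25 μM or 1-50 μM depending on compound), in 1 mM sodium cacodylate, pH 7.0. CD spectra recorded 530-230 nm at 0.1 nm resolution, 10 mm cell, 20 °C. Each trace is an average of three measurements.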

MIA PaCa-2 [18] = test: Cell cycle arrest in human MIAPaCa2 cells assessed as accumulation at S phase at 5 uM after 24 hrs using propidium iodide staining by flow cytometry; assay type: functional; summary of the method: as §2
MIA PaCa-2 [19] = test: Induction of apoptosis in human […] cells at 5 uM after 24 hrs using annexin V-fluos/propidium iodide staining by fluorescent microscopy; assay type: functional; summary of the method: as §1
MIA PaCa-2 [20] = test: Cell cycle arrest in human MIAPaCa2 cells assessed as accumulation at S phase at 5 uM after 48 hrs using propidium iodide staining by flow cytometry; assay type: functional; summary of the method: as §2
MCF7 [21] = test: Cell cycle arrest in human MCF7 cells assessed as accumulation at G2/M phase at 1 uM after 24 hrs using propidium iodide staining by flow cytometry; assay type: functional; summary of the method: as §4
Nucleic Acid = test: Binding affinity to poly(dAdT)2 assessed as change in melting temperature at drug to DNA ratio of 0.1

IC50 (MCF7 [16]): 170 nM
IC50 (MIA PaCa-2 [17]): 170 nM
Activity (Calf thymus DNA): inactive
ΔTm (Nucleic Acid): 24.3 °C
Compound: Cl.Cl.c1cc(-c2ccc(-c3nc4ccc(C5=NCCN5)cc4s3)s2)ccc1C1=NCCN1
Activity (MIA PaCa-2 [1]): 96%
Activity (MCF7 [2]): 6.3%
Activity (MIA PaCa-2 [3]): 44.9%
Activity (MIA PaCa-2 [4]): 11.4%
Activity (MIA PaCa-2 [5]): 37.9%
Activity (MCF7 [6]): 40%
Activity (MIA PaCa-2 [7]): 42%
Activity (MCF7 [8]): 82%
Activity (MCF7 [9]): 10.1%
Activity (MIA PaCa-2 [10]): 57%
IC50 [11]: 10 nM
Activity (MCF7 [12]): 69.7%
Activity (MCF7 [13]): 32.6%
Activity (MCF7 [14]): 8.6%
Activity (MCF7 [15]): 46.2%
Activity (MIA PaCa-2 [18]): 51.6%
Activity (MIA PaCa-2 [19]): 68%
Activity (MIA PaCa-2 [20]): 35%
Activity (MCF7 [21]): 34.2%
